Bioassay records: PubChem, several laboratories
MC4R antagonist: human MC4R antagonism in cAMP assay; P32245; MC4R-expressing cells, MTII-stimulated cAMP, LANCE TR-FRET; inhibition, % at 6.5 µM; actives 0.48% (n = 360,000);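 active = inhibition above its plate's cutoff, the mean of tested wells on that plate plus 3 SD, cut at about 29% in these data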;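 also: 0% = Melanotan II alone and 100% = Melanotan II plus saturating MCL0020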
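system = U2OS cells with stable human MC4R expression | also added = Melanotan II challenge after compound preincubation | dosing = one concentration, 6.5 µM nominal | incubation = compound 30 min, challenge 1 h, detection 1 h | measured by = TR-FRET with Eu-cAMP and labeled anti-cAMP, 671 nm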
MPTP inh: inhibitors of mitochondrial permeability transition pore; inhibition, % at 10 µM; AID 602449; actives 1.4% (n = 360,000); isolated mouse mitochondria, Ca2+ swelling absorbance, 30 min;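 active = inhibition of 50% or more, scaled per plate between neutral and stimulator controls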;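 also: 0% = DMSO wells given calcium and 100% = 1 mM EGTA wells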
ATG4B inhibitor: inhibitors of human ATG4B cysteine protease. ATG4B cleavage of LC3-PLA2, NBD-HPC fluorescence, 1 h. inhibition, % at 8.33 µM. actives 0.51% (n = 340,000). AID 504462; in the data active = inhibition above about 40%
Target sequence (Q9Y4P1 whole entry, looked up): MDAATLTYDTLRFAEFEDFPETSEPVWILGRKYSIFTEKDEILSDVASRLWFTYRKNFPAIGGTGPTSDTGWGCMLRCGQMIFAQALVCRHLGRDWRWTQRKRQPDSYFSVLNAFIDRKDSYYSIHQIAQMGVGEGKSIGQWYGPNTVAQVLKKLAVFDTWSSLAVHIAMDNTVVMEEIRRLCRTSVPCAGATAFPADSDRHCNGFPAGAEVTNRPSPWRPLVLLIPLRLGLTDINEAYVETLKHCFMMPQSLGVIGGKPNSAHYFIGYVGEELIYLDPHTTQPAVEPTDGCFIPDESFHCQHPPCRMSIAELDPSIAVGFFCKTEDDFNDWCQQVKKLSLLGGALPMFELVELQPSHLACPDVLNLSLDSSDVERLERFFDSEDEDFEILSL
SMARCA2 activ: activators of SMARCA2 function; actives 1% (n = 370,000); activation, % at 9.1 µM; MG213 cells, MMTV-luciferase reporter, dexamethasone, overnight; in the data active = activation above about 7.8%;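 also: 0% = vehicle wells and 100% = reference activator wells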
MC4R barr agon: activates human MC4R beta-arrestin recruitment. P32245. U2OS MC4R beta-arrestin complementation, luminescence; percent of melanotan II response, DMSO zero. activation, % at 8.9 µM. actives 0.98% (n = 360,000). AID 540308;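 active = activation above a per-plate cutoff, the mean activation of sample wells on that plate plus 3 SD, cut at about 8% in these data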
ATG4B conf: confirmation of human ATG4B inhibitors | actives 92% (n = 320) | AID 504757 | inhibition, % at 8.33 µM | ATG4B protease fluorescent substrate cleavage assay | shares compounds with ATG4B inhibitor; in the data active = inhibition above about 39%
PLA2 ctr: inhibits human PLA2, flagging false ATG4B inhibitors; shares compounds with ATG4B inhibitor; purified PLA2, NBD-C6-HPC fluorescence, 45 min; inhibition, % at 8.33 µM; actives 66% (n = 1,600); AID 588402; in the data active = inhibition above about 50%
Starred values were filed as active, the others as inactive; / = no result given. A selection: hits, their analogues and other compounds. The true share with any hit is near 4.1%.

SMILES | MC4R antagonist | MPTP inh | ATG4B inhibitor | SMARCA2 activ | MC4R barr agon | PLA2 ctr | others
Cc1cc(C)c2oc(C(=O)Nc3ccc(S(=O)(=O)Nc4nccs4)cc3)cc(=O)c2c1 | 20 | 6 | -7 | 2 | -2 | /
COc1ccc(NC(=S)Nc2ccc(F)cc2)c(OC)c1 | -5 | 0 | -3 | -1 | -1 | /
Oc1ccc(-c2nc(-c3ccc(F)cc3)c(-c3ccncc3)[nH]2)cc1 | 2 | 1 | -8 | -7 | 3 | /
NS(=O)(=O)c1ccc(CCNCc2cc(Cl)ccc2OCc2ccccc2)cc1 | 7 | 16 | -10 | 0 | 0 | /
COC(=O)[C@]12C[C@H](CC(=O)NCCC(C)C)C(=O)N(Cc3cccc4ccccc34)C1=C[C@H](C(C)C)O[C@@H]2C1CC1 | / | / | / | 0 | / | /
CCOc1ccc2oc(=O)cc(C)c2c1 | -7 | -1 | -6 | 1 | -1 | /
C=CCNC(=O)Nc1ccc2c(c1)[C@]1(CC(=O)N(CC(C)C)C1c1ccccc1)C(=O)N2C (stereo not given in full) | / | / | / | -3 | / | /
CS(=O)(=O)N(CC(=O)N1CCCCC1)c1ccc2c(c1)OCO2 | -4 | 1 | 6 | 5 | -1 | /
CCOc1ccc2nc3cc(N=Nc4ccc(N)nc4N)ccc3c(N)c2c1 | -1 | 12 | 54* | / | 2 | 69*
Cc1[nH]nc(-c2ccc(O)cc2O)c1-c1ccc(Cl)cc1 | -3 | 20 | -3 | -6 | -2 | /
NC(=O)C1CCCc2c1n(Cc1ccccc1)c1ccccc21 (stereo not given) | 4 | 1 | 84* | 0 | -1 | 88*
COc1ccc(C=O)cc1CN1CCCN(Cc2ccccc2F)S1(=O)=O | 2 | 1 | 53* | -1 | 1 | 56*
CS(=O)(=O)N[C@@H]1C[C@@H]2O[C@@H](CO)CC[C@@H]2O[C@@H]1CCc1ccc(-c2ccccc2F)cc1 | / | / | / | -4 | / | /
O=C1CC(c2ccccc2Cl)CC(O)=C1C=Nc1ccccc1 (stereo not given) | 9 | 11 | 53* | 0 | 0 | 53*
Cc1ccc(-n2c(SCC(=O)N/N=C/c3c(C)nn(-c4ccccc4)c3C)nc3ccccc3c2=O)cc1 | 4 | 0 | 40* | -4 | -1 | -4 | ATG4B conf=78*
CCCCNC(=O)NS(=O)(=O)c1ccc(NC(=O)CSc2nnc(-c3cccs3)n2-c2ccc(OC)cc2)cc1 | / | / | / | -1 | / | /
COc1ccc(NC(=O)c2ccco2)cc1NC(=O)c1c(OC)cccc1OC | 15 | -1 | 46* | -2 | 0 | 52*
CCC1=NN(C(=O)c2cccc([N+](=O)[O-])c2)C(O)(c2ccc(C)cc2)C1 (stereo not given) | 5 | 4 | 54* | 3 | -1 | 60*
O=C(Nc1ccccc1Cl)C1C(c2ccccc2)C1(Cl)Cl (stereo not given) | 4 | 1 | 52* | -4 | 4 | 56*
Cc1cc(C)c(Nc2cc(S(=O)(=O)O)c(N)c3c2C(=O)c2ccccc2C3=O)c(C)c1 | -11 | 20 | 49* | 0 | -5 | 72*
S=C(Nc1ccc(N2CCOCC2)cc1)Nc1ccc2nc(-c3ccco3)c(-c3ccco3)nc2c1 | -4 | 4 | 2 | 0 | 1 | /
COC(=O)C[C@@H]1CC[C@@H]2[C@H](COc3ccc(NC(=O)c4ccc(F)c(F)c4)cc3C(=O)N2C)O1 | / | / | / | -5 | / | /
Cc1ccc2[nH]c3c(=O)n(N)c(C)nc3c2c1 | -11 | -1 | -7 | 4 | 1 | /
CCc1cccc(C)c1NC(=O)COC(=O)c1c2c(nc3ccccc13)/C(=C\c1cccs1)CCC2 | 20 | 5 | 46* | -2 | 1 | 47
CCOC(=O)[C@@]12CCCC=C1N(CCc1ccc(Cl)cc1)C(=O)[C@H]2CC(=O)NCc1cccs1 | / | / | / | -2 | / | /
CCN1CCN(CCCNC(=O)Cn2nc(C)n3nc(-c4ccccc4)cc3c2=O)CC1 | 8 | 0 | -8 | -3 | -1 | /
Cc1ccccc1CSCC(=O)Nc1ccccc1-c1ccccc1 | 8 | -2 | 51* | -5 | 4 | 59*
Cc1ccc(S(=O)(=O)N2[C@@H](c3ccc(C(C)(C)C)cc3)C(C(=O)O)=CC[C@H]2c2cccc(Cl)c2)cc1 | -1 | 2 | 41* | -4 | 2 | 61*
